# Screening results from PubChem BioAssay.
# PP1 counter – blocks human PP1-alpha phosphatase, a PP5 counter-screen | purified PP1alpha, OMFP fluorescence | inhibition, % at 6.7 µM | AID 2235 | 320,000 tested, 0.9% active | P62136;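 active = inhibition above the mean inhibition of all tested compounds plus 3 SD, computed separately for each screening campaign, cut at about 15% in these data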
# Target sequence (P62136 whole entry, looked up): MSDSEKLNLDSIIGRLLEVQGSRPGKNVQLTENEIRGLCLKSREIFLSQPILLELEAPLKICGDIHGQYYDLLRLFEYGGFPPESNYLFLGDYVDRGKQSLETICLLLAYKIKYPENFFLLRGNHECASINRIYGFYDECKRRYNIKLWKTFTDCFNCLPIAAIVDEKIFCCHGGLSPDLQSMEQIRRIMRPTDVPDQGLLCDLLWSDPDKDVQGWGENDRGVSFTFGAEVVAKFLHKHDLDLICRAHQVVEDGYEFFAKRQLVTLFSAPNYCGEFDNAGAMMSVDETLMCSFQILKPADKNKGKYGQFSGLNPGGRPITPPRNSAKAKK
# ZTA counter – counter-screen for EBNA-1 inhibitors: inhibitors of Epstein-Barr virus ZTA; P03206; ZTA-DNA binding, fluorescence polarization; inhibition, % at 11 µM; 320,000 tested, 0.15% active; AID 2234; in the data active = inhibition above about 33%
# Target sequence (P03206 whole entry, looked up): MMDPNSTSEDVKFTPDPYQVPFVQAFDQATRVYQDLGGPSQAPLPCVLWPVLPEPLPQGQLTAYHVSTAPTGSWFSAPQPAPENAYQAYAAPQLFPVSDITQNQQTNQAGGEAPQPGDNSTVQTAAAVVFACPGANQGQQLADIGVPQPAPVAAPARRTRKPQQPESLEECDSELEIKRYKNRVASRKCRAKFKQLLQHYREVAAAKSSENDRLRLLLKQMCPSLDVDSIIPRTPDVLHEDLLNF
# EBNA-1 inh – blocks EBNA-1 binding to DNA; EBNA-1 DNA binding, fluorescence polarization; inhibition, % at 14.8 µM; 300,000 tested, 0.34% active; AID 1950; in the data active = inhibition above about 28%
# NS3 helicase inh – inhibitors of Hepatitis C virus NS3 helicase; NS3 helicase DNA unwinding, Cy5 molecular beacon fluorescence; inhibition, % at 10.9 µM; 290,000 tested, 0.56% active; AID 1800;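 active = inhibition above the mean of all tested compounds plus 3 SD, set per campaign, cut at about 35% in these data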;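 also: 0% = DMSO wells and 100% = thioflavine S control wells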
#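 System: Hepatitis C virus NS3 helicase domain fragment enzyme | Reagent: Annealed dual-labelled DNA beacon duplex, ATP-started | Compound dosing: 10.9 µM single point, 0.8% DMSO | Incubation: 1 h reaction at 25 °C, ATP-initiated | Technique: Cy5 fluorescence | Evaluation: Percent inhibition from t60/t0 fluorescence ratio | Benchmarks: Low DMSO, high thioflavine S at 110 µM | Replication: Singlicate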
# HCV core dimer – HCV core protein dimerization inhibition; TR-FRET GST/Flag-core106 dimerization, 1536-well; inhibition, % at 5 µM; 300,000 tested, 0.33% active; AID 1899;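 active = inhibition above the mean of all tested compounds plus 3 SD, set per screening campaign, cut at about 45% in these data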
#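 Assay system: Tagged HCV core106 pair (GST and Flag) | Buffer or medium: KF-containing HEPES buffer, pH 7.45, DTT, CHAPS, BSA | Also added: Eu donor and XL665 acceptor anti-tag antibodies | Dosing: One concentration, 5 µM, in 0.5% DMSO | Timing: 4 h at 22.5 °C | Technique: TR-FRET 671 and 617 nm emission | Repeats: Singlicate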
# NS3 hel confirm – confirmation of Hepatitis C virus NS3 helicase inhibitors; NS3 helicase DNA unwinding, Cy5 molecular beacon fluorescence; inhibition, % at 10.9 µM; AID 1943; shares compounds with NS3 helicase inh; 1,600 tested, 31% active;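 active = inhibition above the mean of all tested compounds plus 3 SD, cutoff set per campaign, cut at about 36% in these data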
# FID counter trip – displaces DNA intercalator in HCV helicase counter-screen | DNA fluorescent intercalator displacement, fluorescence | 1,600 tested, 4% active | AID 1945 | shares compounds with NS3 helicase inh | inhibition, % at 7.9 µM; in the data active = inhibition above about 37%;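 also: 0% = vehicle and 100% = reference compound; higher means more displacement of ethidium bromide from the DNA hairpin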
# FID counter DR – counter-screen for HCV NS3 helicase inhibitors: DNA intercalator displacement dose response. shares compounds with NS3 helicase inh. AID 2172. 120 tested, under 10 active. fluorescent intercalator displacement from DNA, fluorescence. IC50, µM; call rule not given here
# * marks the source's active call; other numbers are inactive results; . = no result given. In the library only some 1.9% were active in any assay of this set; here they are far more common.
SMILES,PP1 counter,ZTA counter,EBNA-1 inh,NS3 helicase inh,HCV core dimer,NS3 hel confirm,FID counter trip,others
C=CCSc1nc2sc3c(c2c(=O)[nH]1)CC(C)(CC)OC3 (stereo not given),-2,-2,-18,-2,2,.,.,
Cc1nn(Cc2ccc(Cl)cc2)c(C)c1NC(=O)c1noc2c1CCc1ccccc1-2,3,18,7,57*,27,-15,-43,
Cc1ccccc1CSCC(=O)Nc1ccccc1Br,-3,13,0,-6,6,.,.,
CCCCNC(=O)C(c1ccc(-c2ccccc2)cc1)N(CCN1CCOCC1)C(=O)CCCCCN1C(=O)NC(c2ccc([N+](=O)[O-])cc2)C(C(=O)OCc2ccccc2)=C1C (stereo not given),.,.,.,-10,.,.,.,
COc1ccc2oc(=O)c(-c3nnc(NCc4ccco4)s3)cc2c1,12,7,-9,37*,15,-5,23,
O=C(C1=C(O)C(=O)N(c2ncccn2)C1c1ccc(Cl)cc1)c1ccco1 (stereo not given),0,-1,3,43*,6,-23,-3,
Cc1ccc2oc(-c3cccc(NC(=S)NC(=O)c4cccs4)c3)nc2c1,-3,-9,0,3,-1,.,.,
CCOC(=O)c1c(N)sc2c1CCC(C)C2 (stereo not given),1,0,0,43*,-1,-15,-16,
O=C(Nc1nn[nH]n1)c1cc(-c2ccc(Cl)c(Cl)c2Cl)nc2ccccc12,7,-10,-2,17,-3,.,.,
COc1ccc(O)c(/C=N/NC(=O)c2ccc(CSc3nc(C)cc(C)n3)cc2)c1,8,-14,-5,-6,15,.,.,
CCOC(=O)C1=C(O)/C(=C\c2ccc(CNC(=O)C(=O)Nc3ccccc3)o2)N=C1C,9,4,1,40*,14,31,-8,
O=C(/C=C/c1ccco1)N(Cc1ccc(Cl)cc1)C1CCS(=O)(=O)C1 (stereo not given),1,1,0,42*,5,0,-23,
COc1ccc(CCN2C(=O)CC(Nc3ccc(N4CCOCC4)cc3)C2=O)cc1OC (stereo not given),5,12,-1,46*,-1,2,-18,
C#CCOCCOCCOCCNc1nc(N2CCN(C(=O)C([C@@H](C)CC)n3cc(C(N)CO)nn3)CC2)nc(N2CCN(C(=O)C([C@@H](C)CC)n3cc(C(N)COC(=O)C(F)(F)F)nn3)CC2)n1 (stereo not given in full),7,2,-8,.,-19,.,.,
COc1cccc(C2C(C(=O)c3cc4ccccc4o3)=C(O)C(=O)N2c2cc(C)on2)c1 (stereo not given),25*,-1,7,41*,-1,105*,5,
O=C(Cn1nc2ccccc2n1)N/N=C/c1cc([N+](=O)[O-])ccc1O,2,2,0,17,0,.,.,
COC(c1ccc(Cl)cc1)(c1ccc(Cl)cc1)C(Oc1nc(C)cc(C)n1)C(=O)O (stereo not given),-1,-4,12,37*,11,36*,-4,
C=CCSC1=N/C(=C\c2cc(OCC)c(OC(C)=O)c([N+](=O)[O-])c2)C(=O)S1,3,-7,6,50*,-2,92*,16,
CCOc1ccc(N=C(/C(C(=O)C(=O)N2CCOCC2)=C(/O)c2ccccc2)c2ccccc2)cc1,-1,10,3,6,6,.,.,
Clc1ccc(OCCCCSc2ncccn2)cc1,-5,22,2,-16,-5,.,.,
O=C1/C(=C\c2cc(Cl)c(O)c(Cl)c2)SC(=S)N1Cc1ccccc1,.,.,.,41*,.,66*,34,
CC(=O)N1CCN(C(=O)COc2ccccc2C(=O)Nc2ccccc2)CC1,-1,9,2,0,-3,.,.,
CCSc1nc2c(c(=O)[nH]1)C(c1cccnc1)C(C(=O)OC)=C(C)N2 (stereo not given),-7,2,-8,39*,6,-2,-1,
Cc1ccc2c(c1)c(N=NC(N)=O)c(O)n2C,-2,12,11,-10,-5,.,.,
O=C(CN1CCOc2ccccc21)NC1CCN(Cc2ccccc2)CC1,-8,-1,5,4,-8,.,.,
SMILES,PP1 counter,ZTA counter,EBNA-1 inh,NS3 helicase inh,HCV core dimer,NS3 hel confirm,FID counter trip,others
O=C1/C(=C\c2ccco2)CCC/C1=C\c1ccco1,3,5,-5,48*,32,27,28,
Cc1ccc(OCc2nnc(SCC(=O)NCc3ccco3)n2C)cc1,-2,-22,3,9,-5,.,.,
O=C(CCc1cn(Cc2ccc(F)cc2)c2ccccc12)N1CCOCC1,5,-3,0,6,-11,.,.,
CC1CCCN(C(=O)c2cccc(S(=O)(=O)Nc3cc(C(F)(F)F)ccc3Cl)c2)C1 (stereo not given),5,14,-3,44*,11,57*,-39,
COc1ccc(CCNC(=O)c2cc(C3CC3)nc3c2cnn3C(C)C)cc1,-3,12,.,.,.,.,.,
Cc1onc(-c2ccccc2)c1C(=O)N/N=C/c1ccco1,0,2,-2,40*,1,-12,-8,
O=C1c2cccc3c([N+](=O)[O-])ccc(c23)C(=O)N1O,9,8,-14,9,-44,.,.,
CCCCOc1ccccc1C(=O)NNC(=S)NC(=O)c1ccccc1[N+](=O)[O-],6,-1,3,40*,0,51*,-3,FID counter DR=>79
CC(=O)Nc1c(O)nc(SCC(=O)Nc2nnc(SCc3ccccc3)s2)[nH]c1=O,1,-3,0,19,1,.,.,
CC(/C=N/n1c(-c2cc(C)[nH]n2)n[nH]c1=S)=C\c1ccco1,0,1,-5,45*,7,-16,-5,
COc1nc(-c2ccc(C)cc2)ccc1-c1noc(-c2ccco2)n1,2,11,1,40*,6,-3,-3,
O=[N+]([O-])c1ccc(/C=C/c2ccc3cccc([N+](=O)[O-])c3n2)cc1,7,-1,-10,4,30,.,.,
Cn1c(=O)c(N=O)c(N)n(Cc2ccccc2)c1=S,-3,-2,-5,.,2,.,.,
Oc1ccc(/C=N/Nc2cc(N3CCCC3)nc(N3CCCC3)n2)cc1O,13,11,3,56*,21,8,23,
O=C(C1CCCO1)N1CCN(C(=S)Nc2ccccc2Cl)CC1 (stereo not given),0,7,5,-2,-18,.,.,
O=C(Nc1ncc(Br)s1)C(Cc1ccccc1)n1cccc1 (stereo not given),2,27,-2,44*,7,-17,13,
COc1ccc(CCNC(=O)C(=O)NCC2OCCN2S(=O)(=O)c2ccccc2)cc1 (stereo not given),2,1,3,37*,14,-12,-47,
Cc1cccc(N2CCN(C(=O)c3ccc4c(c3)OCCO4)CC2)c1C,0,10,13,-3,-6,.,.,
Cc1cnc(C(=O)OC(C)C(=O)Nc2ccc3c(c2)OCCO3)cn1 (stereo not given),4,6,2,-10,-11,.,.,
CC(C)CC(=O)OC1C(N2CCOCC2)c2c(ccc(/C=C/C(=O)N3CCOCC3)c2O)OC1(C)C (stereo not given),-4,1,12,-7,3,.,.,
O=C(Nc1cc(S(=O)(=O)Nc2ccc(Cl)cc2)ccc1O)c1ccc(S(=O)(=O)N2CCCCCC2)cc1,2,4,12,45*,24,-26,3,
O=C1NC(=O)/C(=C\c2ccccc2Oc2ccc(F)c(F)c2)S1,4,8,-2,55*,18,26,-1,
CC(C)(C)C1CCc2[nH]nc(C(=O)O)c2C1 (stereo not given),1,-1,-11,37*,12,-14,-1,
